From PubChem BioAssay AID492968 (Southern Research Specialized Biocontainment Screening …, 2010)

The compounds below were run on HEp-2 viability, luminescence (CellTiter-Glo) (assay: viability loss in uninfected HEp-2 cells – cell-based, CellTiter-Glo luminescence, synthesized compounds, set 3, cytotoxicity control for RSV inhibitor project, dose response (AID 492968)).
Outline: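 test system = HEp-2 cells | amount = 10,595 cells/well | compound = eight twofold dilutions, 50 to 0.39 µM final, 0.5% DMSO | times = compound exposure of 6 days at 37 °C, 5% CO2 | signal = CellTiter-Glo luminescence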

| Structure (SMILES) | CC50 [µM] |
| --- | --- |
| Cc1cc(C)cc(NC(=O)[C@@H]2CCCN2S(=O)(=O)c2cccc3cccnc23)c1 | 31.6 |
| Cc1ccc(NC(=O)[C@@H]2CCCN2S(=O)(=O)c2cccc3cccnc23)cc1 | 27.1 |
| Cc1ccccc1NC(=O)[C@@H]1CCCN1S(=O)(=O)c1cccc2cccnc12 | 45 |
